The source of these data is PMC3844559 (Journal of medicinal chemistry, 2013).

No end group written: not given here. *: point of attachment. X1 = S‑(2,3-bis(palmitoyloxy)-(2R)-propyl)‑R‑cysteinyl, CCCCCCCCCCCCCCCC(=O)OC[C@H](CSC[C@H](N)C(=O)*)OC(=O)CCCCCCCCCCCCCCC

The target of series [1] is human TLR2 (Homo sapiens, UniProt O60603). Kind of series: human TLR2-specific NF-κB reporter gene assay. The series is classed as cell-based. The note with it: for EC50: hTLR2-Agonistic Activity (EC50 in nM), human TLR2-specific reporter gene assay; for hTLR2-specific agonistic activity: reporter gene assays. Background: In a reporter assay the amount or activity of a reporter protein is the signal.

Series [2] can be described thus: aqueous solubility. The series is classed as physicochemical. As to conditions: water.
Series [3] is described as follows: stability of aqueous stocks / accelerated stability testing. As to conditions: for stability of aqueous stocks: aqueous stocks on storage. The series is classed as physicochemical.
Series [4] concerns rabbit models. As to conditions: cited from earlier work.
The test system of series [5] is ex vivo human blood models. The note with it: cited from earlier work.
Series [6] deals with murine models of immunization. As to conditions: cited from earlier work.
Series [7] deals with patients. As to conditions: cited from earlier work.
Series [8] deals with rabbits. Kind of series: safety evaluation in rabbits. Type of series: in vivo, rabbit. The gist of the method:
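Rabbits (n=3 per group) received test compound 100 μg/dose, LPS 1 μg/dose (positive control) or saline vehicle. Doses were in sterile saline without excipients, 0.5 mL, as an i.v. bolus into the marginal ear vein. Blood was drawn from the contralateral ear at 0, 2 and 6 h for total/differential leukocytes, band forms, hemoglobin and MCH. Core temperature was logged by rectal thermistor probe.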

Series [9] concerns human PBMCs or human whole blood. Kind of series: proinflammatory cytokine induction, 5-plex cytometric bead assays. Type of series: cell-based. As to conditions: 5-plex cytometric bead assays (data not shown).
Series [10] has as its system granulocytes and monocytes in human whole blood. Kind of series: CD11b upregulation by flow cytometry in whole human blood. Type of series: cell-based. As to conditions: 1 h. The gist of the method:
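Heparin-anticoagulated whole blood from healthy volunteers was added to serial dilutions of test compound, with reference compounds and fRPMI negative controls, then held 1 h at 37 °C. Cells were stained with CD11b-PE/CD14-APC for 30 min at 4 °C in the dark, then lysed/fixed and washed twice in saline. 100,000 gated events were acquired. Granulocytes were gated by forward/side scatter, monocytes by CD14.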
Background: In flow cytometry, cells or beads pass a laser one at a time.

For series [11], the system named is human PBMCs. Kind of series: 41-plex chemokine/cytokine immunoassay in hPBMC. The series is classed as cell-based. The note with it: 12 h, 41-plex immunoassay. In outline: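 Fresh human PBMCs were isolated on Ficoll-Hypaque gradients from venipuncture blood. Cells were plated at 10⁵ per well, stimulated 12 h with graded concentrations of test compound, with LPS as reference. Supernatants were collected by centrifugation and assayed in duplicate for 41 cytokines/chemokines by magnetic bead multiplex; intra-assay CV was 4–8%. Data are means of duplicates from a representative experiment.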

Where [12] appears, read: single i.v. bolus, 38 100 μg, LPS 1 μg.

Chain of human TLR2 (O60603 21-784): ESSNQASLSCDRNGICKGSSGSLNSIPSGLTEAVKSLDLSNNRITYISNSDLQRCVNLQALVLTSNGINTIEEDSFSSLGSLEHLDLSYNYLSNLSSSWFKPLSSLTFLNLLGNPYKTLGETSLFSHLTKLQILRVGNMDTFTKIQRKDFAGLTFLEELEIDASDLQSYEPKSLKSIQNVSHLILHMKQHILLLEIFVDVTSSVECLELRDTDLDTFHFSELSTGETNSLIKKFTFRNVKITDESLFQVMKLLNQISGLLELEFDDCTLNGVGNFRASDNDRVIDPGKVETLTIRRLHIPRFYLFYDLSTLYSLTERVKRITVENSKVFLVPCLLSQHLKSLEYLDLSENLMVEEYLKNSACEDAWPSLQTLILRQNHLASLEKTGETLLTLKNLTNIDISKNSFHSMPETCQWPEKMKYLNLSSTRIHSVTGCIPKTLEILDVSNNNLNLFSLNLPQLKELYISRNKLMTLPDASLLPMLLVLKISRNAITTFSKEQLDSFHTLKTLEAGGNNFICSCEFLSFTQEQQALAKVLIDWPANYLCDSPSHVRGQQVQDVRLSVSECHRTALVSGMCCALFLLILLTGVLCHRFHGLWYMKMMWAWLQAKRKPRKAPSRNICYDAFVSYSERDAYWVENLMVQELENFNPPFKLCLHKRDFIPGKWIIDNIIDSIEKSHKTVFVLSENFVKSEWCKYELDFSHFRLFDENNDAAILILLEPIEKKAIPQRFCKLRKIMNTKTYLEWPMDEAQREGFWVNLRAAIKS

In series [1], `CCCCCCCCCCCCCCCC(=O)OCCSC[C@H](NC(C)=O)C(=O)N[C@@H](CCCCN)C(=O)OC` [Compound 10, 2-(((R)-2-Acetamido-3-(((S)-6-amino-1-methoxy-1-oxohexan-2-yl)amino)-3-oxopropyl)thio)ethyl palmitate] showed an EC50 of 1.5 nM. The “aqueous solubility” value in [2] was “highly water soluble”. Also, in series [3], the “stability of aqueous stocks” value is “significant loss of activity of aqueous stocks in less than a week”.
In the case of `CCCCCCCCCCCCCCCC(=O)OCCSC[C@H](NC(C)=O)C(=O)N[C@@H](COC(=O)CCC(=O)O)C(=O)OC` [Compound 14, (7S,10R)-10-Acetamido-7-(methoxycarbonyl)-4,9,16-trioxo-5,15-dioxa-12-thia-8-azahentriacontan-1-oic acid], in series [1], the EC50 was 0.65 nM and the “hTLR2-specific agonistic activity” value is on record as “retained hTLR2-specific agonistic activity”. Also, in [2], the “aqueous solubility” value was “highly water soluble”.
Turning to `CCCCCCCCCCCCCCCC(=O)OCCSC[C@H](NC(C)=O)C(=O)N[C@@H](COC(=O)c1cccnc1)C(=O)OC` [Compound 15, (S)-2-((R)-2-Acetamido-3-((2-(palmitoyloxy)ethyl)thio)propanamido)-3-methoxy-3-oxopropyl nicotinate], in series [1], the midpoint of the response, the EC50, lay at 0.75 nM and the “hTLR2-specific agonistic activity” value is recorded as “retained hTLR2-specific agonistic activity”.
As for `CCCCCCCCCCCCCCCCOC(=O)NCCSC[C@H](NC(C)=O)C(=O)N[C@@H](CO)C(=O)OC` [Compound 34, (2S,5R)-Methyl 5-acetamido-2-(hydroxymethyl)-4,11-dioxo-12-oxa-7-thia-3,10-diazaoctacosan-1-oate], the midpoint of the response in series [1], the EC50, lay at 0.065 nM.
On to `CCCCCCCCCCCCCCCC(=O)OCC(CSC[C@H](N)C(=O)N[C@@H](CO)C(=O)O)OC(=O)CCCCCCCCCCCCCCC` (mixture of isomers) [Compound 2, S-[2,3-bis(palmitoyloxy)-(2RS)-propyl]-R-cysteinyl-S-serine], for which the “local reactogenicity and pyrogenicity” value in [4] is given as “devoid of”. Besides, in series [5] (earlier findings), the “levels of proinflammatory mediators such as TNF-α, IL-1β and IL-18” value is recorded as “virtually undetectable levels”. The “pro-inflammatory activity (TNF-α, IL-1β, IL-6, IL-8 production)” value in series [5] (ex vivo human blood models) is reported as “devoid of any detectable pro-inflammatory activity”. Also, the adjuvanticity entry in series [6] is listed as “potently adjuvantic”.
On to “S-[2,3-bis(palmitoyloxy)-(2R)-propyl]-R-cysteinyl-GNNDESNISFKEK (X1-GNNDESNISFKEK) [Compound 1]”, for which the “well tolerated dose, intra-tumoral injection” value in [7] (ten patients with pancreas carcinomas, 20–30 μg injected during surgery) was “up to 20 μg”. Further, in series [7] (ten patients with pancreas carcinomas, 20–30 μg), the “systemic side effects, intra-tumoral injection” value is reported as “no systemic side effects were noted”. In series [7] (twelve patients, 0.125–1.0 μg), the “systemic side effects, application on punch biopsy skin lesions” value is “other than transient and self-limited erythema, no systemic side effects were noted”.
Compound `CCCCCCCCCCCCCCCCn1cc(CCSC[C@H](NC(C)=O)C(=O)N[C@@H](CO)C(=O)OC)nn1` [Compound 27, (S)-Methyl 2-((R)-2-acetamido-3-((2-(1-hexadecyl-1H-1,2,3-triazol-4-yl)ethyl)thio)propanamido)-3-hydroxypropanoate] yielded an EC50 in series [1] of 1020 nM.
Same read-out and setting: for `CCCCCCCCCCCCCCCC(=O)NCCSC[C@H](NC(C)=O)C(=O)N[C@@H](CO)C(=O)OC` [Compound 22, (S)-Methyl 2-((R)-2-acetamido-3-((2-palmitamidoethyl)thio)propanamido)-3-hydroxypropanoate] the value was 12.8 nM.
Consider `CCCCCCCCCCCCCCCC(=O)OCCSC[C@H](NC(C)=O)C(=O)N[C@@H](COC(=O)[C@@H](N)CCCCN)C(=O)OC` [Compound 12, 2-(((R)-2-Acetamido-3-(((S)-3-(((S)-2,6-diaminohexanoyl)oxy)-1-methoxy-1-oxopropan-2-yl)amino)-3-oxopropyl)thio)ethyl palmitate], for which, in [1], the response was half-maximal at 1.5 nM (EC50) and the “hTLR2-specific agonistic activity” value was “retained hTLR2-specific agonistic activity”. The “aqueous solubility” value in [2] is reported as “highly water soluble”. Also, the “stability of aqueous stocks” value in [3] is listed as “found to be unstable”.
The compound `CCCCCCCCCCCCCCCCOC(=O)NCCSC[C@H](NC(C)=O)C(=O)N[C@@H](CO)C(=O)NCCCN(C)C` [Compound 38, Hexadecyl ((8S,11R)-11-acetamido-8-(hydroxymethyl)-2-methyl-7,10-dioxo-13-thia-2,6,9-triazapentadecan-15-yl)carbamate] displayed an EC50 in [1] of 0.25 nM. In addition, in series [8] (setting [12]), the “pyrogenicity (febrile response, core temperature)” value is reported as “did not induce any such effects”; the “total leukocyte and lymphocyte counts in peripheral blood” value is given as “did not induce any such effects”. Also, the “observable adverse effects, dose-escalation study” value in series [8] (up to 100 μg/animal, intramuscular or intravenous bolus) is “did not result in any observable adverse effects”. Besides, the solubility in series [2] is over 10000 µg/mL. In series [9], the proinflammatory cytokine signatures result is “could not detect any significant proinflammatory cytokine signatures”. Further, the “CD11b upregulation in monocytes” value in [10] (CD14+ gated) was “strong monocytic CD11b upregulation”. The “CD11b upregulation in neutrophils (granulocytes)” value in [10] (relative to 2) is “upregulated CD11b very potently”. Besides, in series [3] (accelerated stability testing), the “chemical stability under accelerated stability testing conditions” value was “retained excellent chemical stability”. Further, the “chemokine induction (MCP-1, MCP-3, MDC, IL-8)” value in series [11] is on record as “prominent biphasic induction”.
`CCCCCCCCCCCCCc1cn(CCSC[C@H](NC(C)=O)C(=O)N[C@@H](CO)C(=O)OC)nn1` [Compound 24, (S)-Methyl 2-((R)-2-acetamido-3-((2-(4-tridecyl-1H-1,2,3-triazol-1-yl)ethyl)thio)propanamido)-3-hydroxypropanoate]: a half-maximal response in series [1] (EC50) required 290 nM.
Turning to `CCCCCCCCCCCCCCCC(=O)OCCSC[C@H](NC(C)=O)C(=O)N[C@@H](COS(=O)(=O)O)C(=O)OC` [Compound 13, 2-(((R)-2-Acetamido-3-(((S)-1-methoxy-1-oxo-3-(sulfooxy)propan-2-yl)amino)-3-oxopropyl)thio)ethyl palmitate], in series [1], the EC50 amounted to 5.84 nM and the “hTLR2-specific agonistic activity” value is “retained hTLR2-specific agonistic activity”. In addition, the “aqueous solubility” value in [2] was “highly water soluble”.

What is called EC50 is the concentration that produces a half-maximal response. Higher therefore signals a less potent agent. As usually defined, the solubility is the dissolved amount per volume that the medium holds. The low end stands for a poorly soluble substance, the high end for a readily soluble substance.
